System: MS2 coat protein
Experiment: apparent Kd, MS2 coat protein; higher = weaker binding; RNA-MaP array; FMN 200 µM where present
Summary of the method: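 In 100 mM Tris-HCl pH 7.5, 80 mM KCl, 4 mM MgCl2, BSA, DTT, yeast tRNA and Tween-20, SNAP-549-labelled MS2 coat protein was titrated from 0.7 or 1.5 nM, doubling to 3 µM, over designs transcribed by stalled E. coli RNA polymerase on Illumina sequencing-chip clusters. This was done first without ligand, then with ligand held constant. After green signal was normalised to red-channel RNA signal and control-cluster median Fmax, the apparent Kd was taken as the median of filtered per-cluster binding-curve fits.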

[1] = designed as: ON switch for flavin mononucleotide, no ligand
[2] = ligand present: flavin mononucleotide, designed as: ON switch for flavin mononucleotide
[3] = designed as: OFF switch for flavin mononucleotide, no ligand
[4] = ligand present: flavin mononucleotide, designed as: OFF switch for flavin mononucleotide

Sequence | apparent Kd [1] | apparent Kd [2] | apparent Kd [3] | apparent Kd [4]
GAUUUCGCAUGAGGAUAUGCUCCCGUUUCGGGAGCAGAAGGCAUGUCAUUAGACAUGAGGAUCACCCAUGUAGUUAAGAUUGAA | 378 nM | 15.7 nM | – | –
UGGUACUAGGGAGGAUAUGGGAAGAUACAUGAGGAUCACCCAUGUUUAAGAAUGCCGAGAGGCAACUAGAAGGCCAUAGUACCU | 405 nM | 22 nM | – | –
AGUCAGAGCAGAGGAUAUAUACAUGAGGAUCACCCAUGUGACUGACUAUGCUAGAAAUAGCAUGUAUAGAAGGCUGCUCUGACA | – | – | 85 nM | 223 nM
AAAAUCACAUGAGGAUCACCCAUGUACCGAGCUAGGGCUACAUAGGAUAUGACAAGUAUAGCUUGUCAGAAGGGUGAGUCUCGC | 166 nM | 258 nM | – | –
UGAUCGAGAGAUCUUAGAUUCUGGUAGGAUAUACAUAAUGUAAUAUAGACAUGAGGAUCACCCAUGUAGAAGGACUAGAGUCUA | – | – | 8.49 nM | 24.3 nM
AAGUGCCUGUCGAUGCUCGACAUGAGGAUCACCCAUGUACAGCAGGAUAUGCAGAACUACCUCGUGCAGAAGGGCUGUACCAAU | – | – | 97.1 nM | 80.1 nM
CUGGAUCACGCAGGAUAUUACAUGAGGAUCACCCAUGUCAGAACUGCAAUAUCGUCUCCUCGUUGUGAGAAGGGCGGAAUCAUA | – | – | 13.8 nM | 19.9 nM
AUGGUGACGUAGAAGGGUGACAUGAGGAUCACCCAUGUGCCGAUAUAUCUCGAGAUAUGUCGGCCACAGGAUAUACGUGCCAUC | 150 nM | 158 nM | – | –
CCCUCACAUGAGGAUCACCCAUGUCAGGAUAUUCGAGGCGCAAAUGCGCCAAAUGCAGGAAGAAGGGACGUGCC | – | – | 15.4 nM | 25.7 nM
AAAUUCAGAGGAUAUGCGCAUAGAUAAGACUUUGUUUCUUAACAUGAGGAUCACCCAUGUAGAAGGCUGUACCC | – | – | 17.9 nM | 20.1 nM
AUGUGGUGCGUAGGAUAUCAUUGAGGGAAACCCUGAGAAGGACGUGAGGACAUGAGGAUCACCCAUGUGGAUCACCCAUGUCAU | – | – | 196 nM | 253 nM
ACAGAGGCUGACAUGAGGAUCACCCAUGUUAGAUUGUUAUGUCAGGAUAUUAUCUCGCAACGAGAUAAGAAGGGACCCUCUGUG | 37.5 nM | 7.98 nM | – | –
GGACCGCGCAGAGUUGACGGUCGGCAGGAUAUGACAUGAGGAUCACCCAUGUGAACUCCAUUGGGUCAGAAGGGCCACGACGAA | – | – | 21.1 nM | 77.3 nM
CUGUUAUUGAUCCAUUUUUUCAACAUGAGGAUCACCCAUGUGCAGGAUAUCUUGUUUAUUUUCAUCGAGAAGGGCAUAUUCACG | – | – | 159 nM | 196 nM
CGUAACUGCAUAGGAUAUUGAUACAUGAGGAUCACCCAUGUUUUUCGGAUUAUAUAUAUACUUAGCAAGAAGGAUGGAGUUACG | 9.3 nM | 5.74 nM | – | –
ACAAGGCAUGUAGGAUAUCCAUUGCGUCGCGAUGGAGAAGGGCAACACACAUGAGGAUCACCCAUGUGGUCACCCAUGUCGUGU | – | – | 55.8 nM | 68.8 nM
GCACGGCGUGUAGGAUAUGCAUAGCAUUGCUAUGCAGAAGGACAUGAGGAUCACCCAUGUAUGUAUUCCAUACAUUUCCCGUGC | – | – | 6.42 nM | 7.31 nM
UUGAAUUGAAACAUGAGGAUCACCCAUGUGUCAUAAUUGACAUAGGAUAUGUUUAUACUUUUAAAACAGAAGGAUGACGAUACU | 14.1 nM | 9.68 nM | – | –
CUUUUGUGAGGAUAUCAGUAGUAAAAUAAUAAUAUUACUACUGAGAAGGCACAUGAGGAUCACCCAUGUUCCUC | – | – | 40.5 nM | 267 nM
AGUACUCAAAGAGUACCCAUACGGACAUGAGGAUCACCCAUGUAGGAUAUGCUACUCAAAGAGUAGUAGAAGGACAUAUUCCUC | – | – | 9.52 nM | 20.3 nM
ACGUAUCAUGUAGGAUAUGACCCAGGAAAUUGGUCAGAAGGACAUGAGGAUCACCCAUGUAGAGUAUGUUAGGAUGACGUAUGC | – | – | 115 nM | 165 nM
AUAUCAUACCAAGGAUAUUUAGGAUUUGUGUAGACAUGAGGAUCACCCAUGUGGCGUUAGUCACGGGAGAAGGUGGUAUGAUAU | 622 nM | 105 nM | – | –
GCUGCAUAGGCAGGAUAUGCAAUAAUUCGAAUAGAAUAUAACGAAUUAACAUGAGGAUCACCCAUGUAGAAGGGCCUGUGCAGU | – | – | 5.76 nM | 5.58 nM
AAUAACAGAGGAUAUACUGUUUUAUGUGUUUGUUAUUUUGAACAUGAGGAUCACCCAUGUAGAAGGCUGAUUGA | – | – | 50 nM | 44.9 nM

Sequence | apparent Kd [1] | apparent Kd [2] | apparent Kd [3] | apparent Kd [4]
AAGACGUGGGAAGGAUAUCUGGAAUAUCGGUCGAGAGAAGGUCCCUCGACAUGAGGAUCACCCAUGUAACGCGGUCUACCGUGU | 596 nM | 494 nM | – | –
GCACUUAAGUUAGGAUAUGGAUCGGAAAACGAUCCAGAAGGAAUAUGGGAACAUGAGGAUCACCCAUGUUCCACAGACAAGUGC | 47.5 nM | 24.4 nM | – | –
UCCUAACAUGAGGAUCACCCAUGUGAGGAUAUGAUACUAUGUACUUCGGUACAUAGUAUCAGAAGGCACAUCCU | – | – | 19.1 nM | 26 nM
GUUCUCGGAGGAUAUACACAGUGAGAACCCGCGCAAGCGGGACAUGAGGAUCACCCAUGUAGAAGGUCGAGCAA | – | – | 70.2 nM | 170 nM
AAAAAGUCAGGAUAUACGAAAAAAAAAAAAAAAAAAAAAAAGUAGAAGGGACAUGAGGAUCACCCAUGUAAAAA | – | – | 78.2 nM | 58.8 nM
GGCGGUCGGGAGGAUAUUCGGGCUGUUUGGCUUGGAGAAGGCUCGACAUGAGGAUCACCCAUGUUAGUGUUCUU | – | – | 73.9 nM | 506 nM
GGCAUAAACGAGGAUAUCGUAUCGGAAACGAUACGAGAAGGUGUAACAUGAGGAUCACCCAUGUUCCUCAAGCC | – | – | 36.7 nM | 34.8 nM
AAGUAGACGGUGAGGAUAUAGGUCGAAUGACCGAUCUAGAAGGCACAUGAGGAUCACCCAUGUGGGUAACGUCG | – | – | 17.8 nM | 20.7 nM
AACUCACAUGAGGAUCACCCAUGUGAGGAUAUAUAAAUAUAUAUGUUAUUGUAUGUUUGUAGAAGGCGCGUGAU | – | – | 38.6 nM | 43.1 nM
UUAUUUUGUCAAGGAUAUGUAGUAUUGAUCUGAAAACAUGAGGAUCACCCAUGUAUAUGGUGGGAACAGAAGGUGAAUGUUGAA | – | – | 658 nM | 845 nM
CCUAAGGACACAGGAUAUAGCGUGGUGGCCGGGCUCCAACGGCGAGCGGCGCUAGAAGGGUGACCACAUGAGGAUCACCCAUGU | 506 nM | 161 nM | – | –
UUGGACGUCGUAGAAUAUGUAGGAUAUUCCUACAUGAGGAUCACCCAUGUUGACAUGGAAGAAGGACAGAAGGACGAUGUCCAU | 188 nM | 7.02 nM | – | –
UGAGCCGGCACUGAGGAUAUUCAUAUUUAAACAUGAGGAUCACCCAUGUAGGCCAGAAGGCCUUGGGAGAAGGCAGGUCGGCUCU | 399 nM | 24.6 nM | – | –
AAGGAAACCACAGGAUAUGGCUAGAAUAUCUAGCCAGAAGGGUGGUCGAAACCAUGUAAAUACAUGAGGAUCACCCAUGUGUCC | 345 nM | 378 nM | – | –
UUUUGGCAUGUAGGAUAUGGGUCCGAUUAGGAUUUAGAAGGACAUGAGGAUCACCCAUGUGCAUUUAAUUGGUCUUUAUUUUUU | – | – | 64.1 nM | 85.6 nM
GUGCUAUGAGGAUAUACGUUGGUGGGCAUCUGUGUGCUCCUACAUGAGGAUCACCCAUGUAGAAGGCAUGUCAC | – | – | 12.4 nM | 21.9 nM
UUGGCGACGUAGAAGGGUGACAUGAGGAUCACCCAUGUGCCGAUAUUUCUCGAAAUAUGUCGGCCACAGGAUAUACGUGCCAUC | 38.2 nM | 91.8 nM | – | –
AUCCGACAUGAGGAUCACCCAUGUCAGGAUAUGGACUGACAUCGAAAGGAUGGCAGAACCAGAAGGGACUGGGC | – | – | 29.9 nM | 56.2 nM
UAUUACCUAGGAUAUACAUGAGGAUCACCCAUGUCACGGGUCAACUUGUCCUACGCGUGUAGAAGGAGGGACCC | – | – | 21 nM | 21.4 nM
ACACAUGAGGAUCACCCAUGUACGCGCUGACAGGAGGUCUCACAGGAUAUAUGUAGUGAUGCUACAUAGAAGGGUGAUACCGCG | 67.5 nM | 16.2 nM | – | –
GAAAAACAUGAGGAUCACCCAUGUGAGAAUAUGGGAGGAUAUACGAGGACGAGAGUCAAGGUAGAAGGCCUAAAAG | 96.3 nM | 15.2 nM | – | –
AAUAUGAGCUGGAAUAUAAACCUGACAUGAGGAUCACCCAUGUAGGAUAUCAGCACGAUAAGUGCUGAGAAGGACAACCAGCUC | – | – | 14 nM | 14.5 nM
UGGUACAUGGGAGGAUAUAGGUUGAUAACAUGAGGAUCACCCAUGUUAAAUAAGCCGAGAGGCUACUAGAAGGCCCAUGUACCU | 4.73 nM | 4.75 nM | – | –
CGAGCUGCUGUGAGGAUAUACCUAUGGAUACAUGGGUAGAAGGCACAUGAGGAUCACCCAUGUCCUGCAGCUCG | – | – | 43.2 nM | 273 nM

Source: the EternaBench riboswitch data
